Assay outcomes deposited in PubChem BioAssay by several laboratories.
An excerpt weighted towards active compounds, which were near 9.8% of everything screened.
Lmaj promast = Leishmania major promastigote growth inhibition; AID 1063; Leishmania major promastigotes, resazurin fluorescence viability; inhibition, % at 10 µM; actives 9% (n = 200,000); in the data active = inhibition above about 50%;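 note: promastigotes grown with compound for 44 hours at 28 °C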
PMI act satM6P = activators of human phosphomannose isomerase at near-saturating mannose 6-phosphate; actives 0.34% (n = 190,000); P34949; coupled PMI enzyme assay, resazurin fluorescence, 20 min; active compounds read high; 1 = untreated enzyme, 0 = substrate-free blank; activation factor at 20 µM;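 active = activation factor of 2 or more at 20 µM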
Target sequence (P34949 whole entry, looked up): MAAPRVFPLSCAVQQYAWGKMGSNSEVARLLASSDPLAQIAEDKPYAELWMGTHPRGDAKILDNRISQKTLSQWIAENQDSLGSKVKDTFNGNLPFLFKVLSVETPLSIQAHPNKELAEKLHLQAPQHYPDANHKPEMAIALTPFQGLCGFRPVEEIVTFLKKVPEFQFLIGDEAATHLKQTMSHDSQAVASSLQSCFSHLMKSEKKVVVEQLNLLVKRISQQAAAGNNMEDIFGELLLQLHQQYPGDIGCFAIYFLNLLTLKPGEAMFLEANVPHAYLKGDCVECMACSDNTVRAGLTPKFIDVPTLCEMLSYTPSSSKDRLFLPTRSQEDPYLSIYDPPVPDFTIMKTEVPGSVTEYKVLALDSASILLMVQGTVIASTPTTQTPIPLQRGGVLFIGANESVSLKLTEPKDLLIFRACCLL
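Material: human phosphomannose isomerase with PGI, G6PDH, diaphorase coupling enzymes; amount: PMI at 15 ng/mL final; also added: Mannose-6-phosphate 1.0 mM (near-saturating) plus 0.22 mM NADP+; incubation: enzyme reaction with compound 20 min at room temperature; signal: resorufin fluorescence (Ex 544/Em 590 nm) from resazurin via diaphorase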
WT yeast gro inh = growth inhibition of WT yeast, mitochondrial fusion screen | mitochondrial fusion phenotypic screen, WT strain | inhibition, % at 10 µM | actives 2.1% (n = 190,000) | AID 1362; in the data active = inhibition above about 58%; tested in S. cerevisiae
Rad51 HR inh = blocks human Rad51 in homologous recombination. Q06609. hRad51 DNA strand exchange, fluorescence dequenching. inhibition, % at 10 µM. actives 0.085% (n = 200,000). AID 1385;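 active = inhibition above 40% at the single screening dose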
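Material: hRad51 filaments on single-stranded DNA; Reagent: Donor/quencher-labelled 47-bp dsDNA substrate; Compound: 10 µM final, single point; Schedule: 37 °C 15-min filament assembly, 30-min compound preincubation, 15-min exchange; Technique: FRET fluorescence, excitation 485 nm, emission 520 nm; Benchmarks: control wells and blank wells on each plate.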
Calpain2 inh = inhibitors of pig calpain II | inhibition, % at 16 µM | purified calpain II, fluorogenic peptide substrate, 30 min | actives 0.37% (n = 220,000);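 active = inhibition above about 50%, limit read from the data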
PMI act = increases human mannose-6-phosphate isomerase activity. purified human PMI, coupled resazurin fluorescence, 20 min; active compounds read high; 1 = vehicle control, 0 substrate-free wells. actives 0.005% (n = 190,000). activation factor at 20 µM;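 active = activation factor of 2 or more at 20 µM, relative to plate controls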
Of the large screens only hits and unclear results are named; the others gave an inactive call.

COC(=O)[C@@]1(Cc2ccc(OC)cc2)[C@@H]2C(=CC(=O)[C@H]2CC(=O)C(=O)N(C)C)CN1C(=O)c1ccccc1	Lmaj promast 100.3
COc1ccc(-c2n(CC(=O)OC3CC(C)CCC3C(C)C)c3ccccc3[n+]2C)cc1 (centres undefined)	Lmaj promast 101
CC(OC(=O)C1CCN(S(=O)(=O)c2ccc(Cl)cc2)CC1)C(=O)N1CCc2ccccc21 (centres undefined)	Lmaj promast 97.8
Cc1[nH]c2ccccc2c1C(=O)CN1CC(C)OC(C)C1 (centres undefined)	none (no result: Lmaj promast, PMI act satM6P, WT yeast gro inh, PMI act)
Cc1ccc(S(=O)(=O)n2c3ccc(F)cc3c3nc(C)sc32)cc1	WT yeast gro inh 78
COc1ccc2cc(Br)ccc2c1CC(=O)NC(C)(C)C	none
CCOC(=O)N1CCN(C(=O)CCSc2ccccc2)CC1	none
COC(=O)CC1C(=O)NCCN1C(=S)NC(=O)c1sc2ccccc2c1Cl (centres undefined)	none
COC(=O)c1ccccc1NC(=O)Cn1c(=O)n(Cc2ccccc2)c(=O)c2c(C)c(C)sc21	Lmaj promast 89
Cc1cccc(N2CCN(C(=O)Cn3ccc4ccccc4c3=O)CC2)c1C	Lmaj promast 91
O=C(N/N=C/c1ccc(-c2ccc(S(=O)(=O)Nc3ncccn3)cc2)o1)c1cc2ccccc2cc1O	Lmaj promast 73 (no result: Rad51 HR inh)
COc1cc2c(cc1NS(=O)(=O)N1CCCC1)oc1ccccc12	Lmaj promast 100
Brc1ccc(C2=CC(c3cccs3)n3ncnc3N2)cc1 (centres undefined)	WT yeast gro inh 68
CCCn1c(SCC(=O)N2c3ccccc3Sc3ccccc32)nc2c1c(=O)n(C)c(=O)n2C	Lmaj promast 61.8
C/C(=N\NC(=S)NCc1ccccc1)c1ccc2ccccc2c1	WT yeast gro inh 64
CCN(CC)c1ccc(NC2=C(Cl)C(=O)c3ccccc3C2=O)cc1	none (no result: Rad51 HR inh)
O/N=C/c1cc(Br)ccc1OCc1ccccc1F	Lmaj promast 100 (no result: PMI act satM6P, WT yeast gro inh, Calpain2 inh, PMI act)
CSc1cccc(NC(=O)CN(C2CCCCC2)S(C)(=O)=O)c1	none
CCOc1cccc(CN2CCCC(CCC(=O)NCc3ccccc3F)C2)c1O (centres undefined)	Lmaj promast 56 (no result: Rad51 HR inh)
OCCCc1nc2n(n1)C(c1cccs1)C=C(c1ccc(Br)cc1)N2 (centres undefined)	WT yeast gro inh 61
COc1ccc(/C=N/NC(=O)CSCc2ccc([N+](=O)[O-])cc2)cc1OC	none (no result: Rad51 HR inh)
C=CCOc1ccn(C)c(=O)n1	none (no result: Lmaj promast, PMI act satM6P, WT yeast gro inh, PMI act)
COc1ccc(C)cc1N=Nc1ccc(O)c2ncccc12	Lmaj promast 100
O=C1CN(c2nc(-c3ccccc3)c3cc(Cl)ccc3n2)c2ccccc2N1	none
COc1ccccc1C(CNC(=O)c1ccc(S(=O)(=O)NCc2ccco2)cc1)N(C)C (centres undefined)	Lmaj promast 51
O=C(O)c1ncn(Cc2ccc(Br)cc2)c1C(=O)O	none
O=C(NCc1ccncc1)C(=O)NCC(c1ccco1)N1CCN(c2ccc(F)cc2)CC1 (centres undefined)	Lmaj promast 55
COc1ccccc1CC(=O)NNS(=O)(=O)c1ccc([N+](=O)[O-])cc1	none
O=C1CC(/C=C/c2cccnc2)=Nc2ccccc2N1	Lmaj promast 65
O=C(/C=C/c1cccc([N+](=O)[O-])c1)n1cnc2ccccc21	none
CC1CCCN(C/C=C/c2ccccc2[N+](=O)[O-])C1 (centres undefined)	Lmaj promast 88
Clc1ccc(OCc2nnc3n2CCCCC3)c(Cl)c1	none (no result: Lmaj promast, PMI act satM6P, WT yeast gro inh, Rad51 HR inh, PMI act)
COc1cc(C(=O)NC2CCCCC2)ccc1OCc1ccc(Cl)cc1Cl	Lmaj promast 74
COc1ccc(CN2CCC(N3CCC(C(=O)N4CCOCC4)CC3)CC2)c(F)c1	Lmaj promast 78 (no result: Rad51 HR inh)
COc1cc(/C=N/NC(=O)c2cccnc2)ccc1OS(=O)(=O)c1ccc(C)cc1	none
COc1ccccc1N(C)S(=O)(=O)c1ccc(C(=O)OCC(=O)NCC(F)(F)F)cc1	none
CCOC(=O)Cc1cnc(NC(=O)CSc2nc3ncnc(N)c3[nH]2)s1	none
CCOC(=O)c1ccc(NC(=S)N2CCSC2c2ccc(Br)cc2)cc1 (centres undefined)	Lmaj promast 87
CN1CCN(CC/C=C2/c3ccccc3Sc3ccc(S(=O)(=O)N(C)C)cc32)CC1	none (no result: Lmaj promast)
Cc1ccc(/C=N/NC(=O)Cn2nnc(N)n2)o1	none (no result: Lmaj promast, PMI act satM6P, WT yeast gro inh, PMI act)
O=C(CCl)Nc1ccccc1Sc1ccccc1	Lmaj promast 54
Cc1c(Nc2nc3ccccc3nc2N2CCN(c3ccccc3)CC2)c(=O)n(-c2ccccc2)n1C	Lmaj promast 53
O=C(c1ccco1)N1CCN(CC(O)COc2ccc3oc4ccccc4c3c2)CC1 (centres undefined)	Lmaj promast 85
C=CCN(C(=O)c1csnn1)C(C(=O)NC(C)(C)C)c1ccncc1 (centres undefined)	none
Cc1ccc(C(=O)NCc2ccco2)cc1S(=O)(=O)Nc1cccc(C)c1C	none
COc1cc(C2C=C(C34CC5CC(CC(C5)C3)C4)NC(=S)N2)cc(OC)c1OC (centres undefined)	none
CC(C)(C)NC(=O)Cn1c(=O)c(=O)n(Cc2ccccc2)c2ccc(Cl)cc21	Lmaj promast 58
O=C(Nc1ccccc1Sc1ccccc1)c1ccc(F)cc1	WT yeast gro inh 78 (no result: Rad51 HR inh)
CC(C)(O)P(=O)(O)CCc1ccccc1	none (no result: Lmaj promast, PMI act satM6P, WT yeast gro inh, PMI act)
COC(=O)CSc1cc(C(F)(F)F)nc(-c2ccccn2)n1	none
CCOCCCNC(=O)c1cc2c(-c3ccc(Cl)cc3)nn(C)c2s1	none
C/C(N)=C(/C#N)C(=O)COC(=O)CC12CC3CC(CC(C3)C1)C2	Lmaj promast 97, Calpain2 inh 65
Fc1cccc(C2NN=C(c3ccccc3)S2)c1 (centres undefined)	none
COCC(=O)N1CCN(c2nc3ccccc3o2)CC1	none
CC(C)c1cc(O)c(-c2ccccc2)c(=O)n1-c1ccc(Cl)cc1	none (no result: Lmaj promast, PMI act satM6P, WT yeast gro inh, PMI act)
C/C(=N\N=C(N)N)c1ccc(Cl)c(Cl)c1	Lmaj promast 101
O=C(N/C=C/c1ccc(Cl)cc1)NCc1ccc(Cl)cc1	Lmaj promast 60
CCOC(=O)C1=C(C)N=C2SC(C(=O)OC)=CC(=O)N2C1c1ccc(OC)cc1 (centres undefined)	WT yeast gro inh 83.8
CCCCNC(=S)Nc1ccc(Cl)cc1	none (no result: Rad51 HR inh)
COC(=O)c1ccc2c(c1)N(Cc1ccccc1F)C(=O)c1ccccc1S2=O (centres undefined)	Lmaj promast 100.1
CN(C)S(=O)(=O)N1CCN(CC(O)COc2ccc3cc(Br)ccc3c2)CC1 (centres undefined)	WT yeast gro inh 98
